From ChEMBL document CHEMBL4765235, “Discovery of N-[Bis(4-methoxyphenyl)methyl]-4-hydroxy-2-(pyridazin-3-yl)pyrimidine-5-carboxamide (MK-8617), an Orally Active Pan-Inhibitor of Hypoxia-Inducible Factor Prolyl Hydroxylase 1-3 (HIF PHD1-3) for the Treatment of Anemia” (J Med Chem, 2016)

Assays:
[1] = In vivo inhibition of HIF-PHD2 in C57BL/6 mouse assessed as serum erythropoietin level at 15 mg/kg, iv measured after 4 hrs; format: functional
How it was run: (§1)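 Mouse pharmacodynamic EPO assay (MoPED). Compound dosed iv; serum EPO measured 4 hr after dosing and reported in pg/mL. Minimum effective dose is the lowest dose giving EPO elevation.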

[2] = Half life in dog at 1 mg/kg, po or 0.5 mg/kg, iv; format: ADME, organism-based, Canis lupus familiaris; conditions: in vivo
How it was run: (§2)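 Single-dose PK at 1 mg/kg po and 0.5 mg/kg iv. Mouse clearance is from blood; dog and rhesus clearance is from plasma. Mouse vehicle, both routes: DMSO:PEG400:water (5:40:55, v/v/v). Dog and monkey iv vehicle: PEG200:12%HPCD:water (30:12:58 v/v/v). Dog and monkey po vehicle: Imwitor:Tween (1:1 w/w).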

Egl nine homolog 1 [3] = target: T1, Egl nine homolog 1 (Homo sapiens, UniProt Q9GZT9); experiment: Inhibition of FLAG-tagged full-length HIF-PHD2 (unknown origin) expressed in baculovirus infected Sf9 cells using 2-oxoglutarate and HIF1alpha biotinyl-DLDLEMLAPYIPMDDDFQL as peptide substrates preincubated for 30 mins followed by substrate addition and measured after 2 hrs by LANCE assay
T1 sequence (Q9GZT9 whole entry): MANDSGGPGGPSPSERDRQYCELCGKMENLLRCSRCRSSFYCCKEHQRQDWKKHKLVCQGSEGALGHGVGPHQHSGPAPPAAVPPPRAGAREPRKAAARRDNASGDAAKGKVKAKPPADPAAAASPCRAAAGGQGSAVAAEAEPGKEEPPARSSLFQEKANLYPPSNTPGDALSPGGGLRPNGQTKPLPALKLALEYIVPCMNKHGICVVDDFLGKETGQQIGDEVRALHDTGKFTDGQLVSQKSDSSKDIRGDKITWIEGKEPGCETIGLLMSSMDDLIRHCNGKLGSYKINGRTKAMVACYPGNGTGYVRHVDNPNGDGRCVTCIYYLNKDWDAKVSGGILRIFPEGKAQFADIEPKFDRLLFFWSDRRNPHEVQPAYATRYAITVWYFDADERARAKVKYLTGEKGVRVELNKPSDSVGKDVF

[4] = Oral bioavailability in rat at 2 mg/kg; format: ADME, organism-based; conditions: in vivo
[5] = Half life in rat at 2 mg/kg, po or 1 mg/kg, iv; format: ADME, organism-based; conditions: in vivo
[6] = In vivo inhibition of HIF-PHD2 in C57BL/6 mouse assessed as serum erythropoietin level at 50 mg/kg, iv measured after 4 hrs; format: functional; how it was run: as §1
[7] = In vivo inhibition of HIF-PHD2 in C57BL/6 mouse assessed as serum erythropoietin level at 100 mg/kg, iv measured after 4 hrs; format: functional; how it was run: as §1
[8] = Volume of distribution at steady state in dog at 1 mg/kg, po or 0.5 mg/kg, iv; format: ADME, organism-based, Canis lupus familiaris; conditions: in vivo, read-out: Vdss
How it was run: (§3)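 Dog and rhesus monkey dosed 1 mg/kg po and 0.5 mg/kg iv. The iv vehicle was PEG200:12%HPCD:water (30:12:58 v/v/v); the po vehicle was Imwitor:Tween (1:1 w/w). Clearance was measured in plasma. Protein binding was measured in 100% serum.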

[9] = Cmax in rat at 2 mg/kg, po or 1 mg/kg, iv; format: ADME, organism-based; design: dose 2 mg/kg; conditions: in vivo
[10] = Clearance in rat at 2 mg/kg, po or 1 mg/kg, iv; format: ADME, organism-based; conditions: in vivo
[11] = Volume of distribution at steady state in mouse at 2 mg/kg, po or 1 mg/kg, iv; format: ADME, organism-based; conditions: in vivo, read-out: Vdss
[12] = Protein binding in rhesus monkey plasma assessed as unbound fraction at 1 mg/kg, po or 0.5 mg/kg, iv; format: ADME, organism-based, Macaca mulatta; conditions: read-out: PPB
[13] = Protein binding in rat plasma assessed as unbound fraction at 2 mg/kg, po or 1 mg/kg, iv; format: ADME, organism-based; conditions: read-out: PPB
[14] = Volume of distribution at steady state in rat at 2 mg/kg, po or 1 mg/kg, iv; format: ADME, organism-based; conditions: in vivo, read-out: Vdss
[15] = Protein binding in mouse plasma assessed as unbound fraction at 2 mg/kg, po or 1 mg/kg, iv; format: ADME, organism-based; conditions: read-out: PPB
[16] = In vivo inhibition of HIF-PHD2 in C57BL/6 mouse assessed as serum erythropoietin level at 5 mg/kg, iv measured after 4 hrs; format: functional; how it was run: as §1
[17] = Oral bioavailability in mouse at 2 mg/kg; format: ADME, organism-based; conditions: in vivo
[18] = Protein binding in dog plasma assessed as unbound fraction at 1 mg/kg, po or 0.5 mg/kg, iv; format: ADME, organism-based, Canis lupus familiaris; conditions: read-out: PPB
[19] = Half life in rhesus monkey at 1 mg/kg, po or 0.5 mg/kg, iv; format: ADME, organism-based, Macaca mulatta; conditions: in vivo; how it was run: as §2
[20] = Cmax in dog at 1 mg/kg, po or 0.5 mg/kg, iv; format: ADME, organism-based, Canis lupus familiaris; design: dose 1 mg/kg; conditions: in vivo; how it was run: as §2
[21] = Oral bioavailability in rhesus monkey at 1 mg/kg; format: ADME, organism-based, Macaca mulatta; conditions: in vivo; how it was run: as §3
[22] = Clearance in rhesus monkey at 1 mg/kg, po or 0.5 mg/kg, iv; format: ADME, organism-based, Macaca mulatta; conditions: in vivo; how it was run: as §2
[23] = Oral bioavailability in dog at 1 mg/kg; format: ADME, organism-based, Canis lupus familiaris; conditions: in vivo; how it was run: as §3
[24] = Clearance in dog at 1 mg/kg, po or 0.5 mg/kg, iv; format: ADME, organism-based, Canis lupus familiaris; conditions: in vivo; how it was run: as §2
[25] = Clearance in mouse at 2 mg/kg, po or 1 mg/kg, iv; format: ADME, organism-based; conditions: in vivo
[26] = Volume of distribution at steady state in rhesus monkey at 1 mg/kg, po or 0.5 mg/kg, iv; format: ADME, organism-based, Macaca mulatta; conditions: in vivo, read-out: Vdss; how it was run: as §3
[27] = Half life in mouse at 2 mg/kg, po or 1 mg/kg, iv; format: ADME, organism-based; conditions: in vivo
[28] = Cmax in mouse at 2 mg/kg, po or 1 mg/kg, iv; format: ADME, organism-based; design: dose 2 mg/kg; conditions: in vivo
[29] = Cmax in rhesus monkey at 1 mg/kg, po or 0.5 mg/kg, iv; format: ADME, organism-based, Macaca mulatta; design: dose 1 mg/kg; conditions: in vivo; how it was run: as §2
[30] = Plasma clearance in rat at 2 mg/kg, po or 1 mg/kg, iv; format: ADME, organism-based
[31] = In vivo inhibition of HIF-PHD2 in iv dosed C57BL/6 mouse assessed as minimum effective dose causing increase in serum erythropoietin levels measured after 4 hrs; format: functional; conditions: C57BL/6, iv, read-out: MED; how it was run: as §1
Egl nine homolog 1 [32] = target: T1, Egl nine homolog 1; experiment: Inhibition of HIF-PHD2 (unknown origin)
[33] = target: Voltage-gated inwardly rectifying potassium channel KCNH2 (Homo sapiens, UniProt Q12809); experiment: Inhibition of human ERG
Voltage-gated inwardly rectifying potassium channel KCNH2, sequence (Q12809 whole entry): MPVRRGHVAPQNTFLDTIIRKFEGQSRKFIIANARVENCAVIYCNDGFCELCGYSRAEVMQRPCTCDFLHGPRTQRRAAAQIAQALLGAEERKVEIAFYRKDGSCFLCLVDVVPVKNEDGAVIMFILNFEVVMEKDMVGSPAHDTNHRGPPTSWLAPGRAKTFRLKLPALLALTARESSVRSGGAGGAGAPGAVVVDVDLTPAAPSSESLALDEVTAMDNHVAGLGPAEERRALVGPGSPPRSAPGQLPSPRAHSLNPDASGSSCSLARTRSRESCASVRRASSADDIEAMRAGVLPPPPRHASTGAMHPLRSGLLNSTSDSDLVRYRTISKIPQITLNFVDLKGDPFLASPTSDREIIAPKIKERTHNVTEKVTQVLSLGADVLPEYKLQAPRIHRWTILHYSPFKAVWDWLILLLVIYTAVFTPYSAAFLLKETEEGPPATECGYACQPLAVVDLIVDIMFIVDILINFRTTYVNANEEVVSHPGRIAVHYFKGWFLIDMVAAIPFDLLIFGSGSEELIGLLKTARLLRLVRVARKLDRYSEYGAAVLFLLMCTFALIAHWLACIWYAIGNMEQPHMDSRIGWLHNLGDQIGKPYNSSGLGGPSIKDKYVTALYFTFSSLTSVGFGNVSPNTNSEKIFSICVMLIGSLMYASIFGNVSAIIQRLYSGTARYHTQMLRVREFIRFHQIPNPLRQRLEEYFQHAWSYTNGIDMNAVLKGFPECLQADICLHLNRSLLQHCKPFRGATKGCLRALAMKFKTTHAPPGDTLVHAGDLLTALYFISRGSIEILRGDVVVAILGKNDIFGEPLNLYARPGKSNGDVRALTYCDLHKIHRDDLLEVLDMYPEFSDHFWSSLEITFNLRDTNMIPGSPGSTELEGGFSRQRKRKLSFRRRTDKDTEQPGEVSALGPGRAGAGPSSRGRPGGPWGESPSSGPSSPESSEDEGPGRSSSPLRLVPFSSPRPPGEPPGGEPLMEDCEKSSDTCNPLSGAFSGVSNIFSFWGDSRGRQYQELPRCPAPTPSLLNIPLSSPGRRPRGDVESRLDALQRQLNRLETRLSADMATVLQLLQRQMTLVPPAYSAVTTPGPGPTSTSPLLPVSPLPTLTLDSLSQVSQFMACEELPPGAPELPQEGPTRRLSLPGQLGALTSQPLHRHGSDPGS

[34] = In vivo inhibition of HIF-PHD2 in C57BL/6 mouse assessed as serum erythropoietin level at 1.5 mg/kg, iv measured after 4 hrs; format: functional; how it was run: as §1

Compound: COc1ccc([C@H](C)NC(=O)c2cnc(-n3cccn3)nc2O)cc1
- Activity [1]: 5300 pg/mL
- half-life [2]: 94 h

Compound: CC(C)(NC(=O)c1cnc(-c2ccc(C(F)(F)F)cn2)nc1O)c1ccccc1
- IC50 (Egl nine homolog 1 [3]): > 2.7 µM

Compound: CC(C)(NC(=O)c1cnc(-n2cc(C(=O)O)cn2)nc1O)c1ccccc1
- Activity [1]: 1900 pg/mL
- bioavailability [4]: 3%
- half-life [5]: 2.1 h

Compound: O=C(NCc1ccc(OC(F)(F)F)cc1)c1cnc(-n2cccn2)nc1O
- Activity [6]: 8900 pg/mL
- Activity [1]: 180 pg/mL

Compound: O=C(NCc1ccc(Cl)cc1)c1cnc(-n2cccn2)nc1O
- Activity [1]: 1100 pg/mL

Compound: C[C@H](NC(=O)c1cnc(-n2cccn2)nc1O)c1ccc(F)cc1
- Activity [1]: 16000 pg/mL
- half-life [2]: 60 h

Compound: Cc1nc(-c2ncc(C(=O)NC(C)(C)c3ccccc3)c(O)n2)cs1
- Activity [7]: 110 pg/mL

Compound: CC(C)(NC(=O)c1cnc(-n2cccn2)nc1O)c1ccccc1
- Vd [8]: 0.1 L/kg
- Cmax [9]: 49 µM
- clearance [10]: 0.2 mL/min/kg
- Vd [11]: 0.3 L/kg
- Activity [6]: 24000 pg/mL
- fraction unbound [12]: 0.004
- Activity [1]: 5000 pg/mL
- fraction unbound [13]: 0.012
- Vd [14]: 0.06 L/kg
- fraction unbound [15]: 0.093
- Activity [16]: 460 pg/mL
- bioavailability [17]: 98%
- fraction unbound [18]: 0.027
- half-life [2]: > 100 h
- half-life [19]: 95 h
- Cmax [20]: 11 µM
- bioavailability [21]: 71%
- clearance [22]: 0.001 mL/min/kg
- bioavailability [23]: 61%
- clearance [24]: 0.004 mL/min/kg
- clearance [25]: 1 mL/min/kg
- Vd [26]: 0.13 L/kg
- half-life [27]: 3.7 h
- Cmax [28]: 30 µM
- Cmax [29]: 22 µM
- bioavailability [4]: 99%
- half-life [5]: 4.2 h

Compound: C[C@H](NC(=O)c1cnc(-n2cccn2)nc1O)c1ccccc1
- Activity [1]: 10000 pg/mL
- Activity [16]: 690 pg/mL

Compound: C[C@@H](NC(=O)c1cnc(-n2cccn2)nc1O)c1ccc(F)cc1
- Activity [1]: 350 pg/mL

Compound: CC(C)(NC(=O)c1cnc(-c2cscn2)nc1O)c1ccccc1
- Activity [7]: 2100 pg/mL
- bioavailability [4]: 61%
- half-life [5]: 2.9 h

Compound: O=C(NCc1ccc(F)cc1)c1cnc(-c2ccccn2)nc1O
- clearance [30]: 2 mL/min/kg
- minimal effective dose [31]: 100 mg/kg
- Vd [14]: 0.35 L/kg
- IC50 (Egl nine homolog 1 [32]): 0.11 µM
- IC50 [33]: > 30 µM
- Activity [7]: 1200 pg/mL
- bioavailability [4]: 67%
- half-life [5]: 3.3 h

Compound: O=C(NC(c1ccccc1)c1ccccc1)c1cnc(-c2cccnn2)nc1O
- Activity [1]: 1600 pg/mL
- Activity [16]: 380 pg/mL
- IC50 [33]: > 30 µM

Compound: C[C@@H](NC(=O)c1cnc(-n2cccn2)nc1O)c1ccccc1
- Activity [1]: 322 pg/mL

Compound: O=C(NC(c1ccccc1)c1ccccc1)c1cnc(-n2cccn2)nc1O
- Activity [1]: 2900 pg/mL

Compound: COc1ccc(C(NC(=O)c2cnc(-n3cccn3)nc2O)c2ccc(OC)cc2)cc1
- Activity [1]: 31000 pg/mL
- Activity [34]: 190 pg/mL
- minimal effective dose [31]: 1.5 mg/kg
- Activity [16]: 740 pg/mL

Compound: CC(C)(NC(=O)c1cnc(-c2cc(C(=O)O)ccn2)nc1O)c1ccccc1
- Activity [1]: 220 pg/mL
- minimal effective dose [31]: 15 mg/kg
- bioavailability [4]: 5%
- half-life [5]: 0.23 h

Compound: O=C(NCc1ccc(-c2ccccc2)cc1)c1cnc(-n2cccn2)nc1O
- half-life [2]: 143 h
